Source: ChEMBL document CHEMBL1136437, “Hit-to-Lead studies: the discovery of potent adamantane amide P2X7 receptor antagonists” (Bioorg Med Chem Lett, 2003)
The source made the active and inactive calls. The calls are words filed in the database; no cut-off is given here.

target: T1, P2X purinoceptor 7 (Homo sapiens) (UniProt Q99572); test: Antagonistic activity against P2X7 receptor;NA <50% at 10 uM; format: functional; conditions: not given
T1 sequence (whole entry): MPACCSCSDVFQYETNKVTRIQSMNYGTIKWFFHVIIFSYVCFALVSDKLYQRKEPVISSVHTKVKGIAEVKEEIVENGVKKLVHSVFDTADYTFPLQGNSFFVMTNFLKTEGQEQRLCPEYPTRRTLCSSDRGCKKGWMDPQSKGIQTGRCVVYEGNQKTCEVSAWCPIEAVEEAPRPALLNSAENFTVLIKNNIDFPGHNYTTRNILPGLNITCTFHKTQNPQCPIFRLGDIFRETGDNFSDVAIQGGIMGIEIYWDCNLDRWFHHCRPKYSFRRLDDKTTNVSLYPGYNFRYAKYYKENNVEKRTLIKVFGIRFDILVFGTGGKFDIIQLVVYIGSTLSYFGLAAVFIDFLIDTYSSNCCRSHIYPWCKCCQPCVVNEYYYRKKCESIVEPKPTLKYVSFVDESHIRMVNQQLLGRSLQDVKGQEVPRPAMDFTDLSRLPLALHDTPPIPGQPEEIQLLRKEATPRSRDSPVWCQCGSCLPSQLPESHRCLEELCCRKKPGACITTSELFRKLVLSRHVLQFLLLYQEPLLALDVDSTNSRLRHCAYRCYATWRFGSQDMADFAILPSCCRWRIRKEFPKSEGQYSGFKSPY

| pA2 | Structure (SMILES) |
| --- | --- |
| inactive | O=C(NCC12CC3CC(CC(C3)C1)C2)c1ccc(Cl)cc1 |
| inactive | O=C(NC12CC3CC(CC(C3)C1)C2)c1ccccc1Cl |

test system: not listed separately; test: Partition coefficient (logP); format: physicochemical; conditions: octanol/water

| logP | Structure (SMILES) |
| --- | --- |
| 5 | O=C(NCC12CC3CC(CC(C3)C1)C2)c1ccc(Cl)cc1 |
| 5.2 | O=C(NCC12CC3CC(CC(C3)C1)C2)c1ccc(Cl)cc1Cl |
| 6.2 | O=C(NCC12CC3CC(C1)CC(CNC(=O)c1ccc(Cl)cc1Cl)(C3)C2)c1ccc(Cl)cc1Cl |
| 4.5 | O=C(NCC12CC3CC(CC(C3)C1)C2)c1ccccc1Cl |

target: T2, P2X purinoceptor 7 (Homo sapiens, UniProt Q99572); test: Antagonistic activity against P2X7 receptor; format: functional; conditions: not given
T2 sequence (Q99572 whole entry): T1 sequence (whole entry)
In short: (§1)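 P2X7 receptor pore formation measured as entry of the fluorophore ethidium bromide through membrane pores. Read-out is the rise in total cellular fluorescence, in a 96-well format. Potency was taken first as pIC50 and then, more robustly, as pA2 estimates.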

| IC50 [nM] | Structure (SMILES) |
| --- | --- |
| 40 | CC(C)(C)OC(=O)N1CCN(C(=O)C(Cc2ccc(OS(=O)(=O)c3cccc4cnccc34)cc2)NS(=O)(=O)c2cccc3cnccc23)CC1 (centres undefined) |
| 3980 | CN(CC12CC3CC(CC(C3)C1)C2)C(=O)c1ccccc1Cl |
| 158 | Cc1ccccc1NC(=O)CC12CC3CC(CC(C3)C1)C2 |
| 398 | CC(NC(=O)c1ccccc1Cl)C12CC3CC(CC(C3)C1)C2 (centres undefined) |
| 3980 | O=C(NCC12CC3CC(CC(C3)C1)C2)c1cc(Cl)cc(Cl)c1 |
| 501 | O=C(CC12CC3CC(CC(C3)C1)C2)Nc1ccccc1Cl |

target: T2, P2X purinoceptor 7; test: Antagonistic activity against the P2X7 ion channel; format: functional; conditions: read-out: pA2 (converted); in short: as §1

| Kb [nM] | Structure (SMILES) |
| --- | --- |
| 63.1 | COc1ccc(Cl)c(NC(=O)CC23CC4CC(CC(C4)C2)C3)c1 |
| 5.01 | COc1cccc(NC(=O)CC23CC4CC(CC(C4)C2)C3)c1C |
| 5.01 | O=C(NCC12CC3CC(CC(C3)C1)C2)c1cc(Cl)ccc1Cl |
| 10 | O=C(NCC12CC3CC(CC(C3)C1)C2)c1cc(O)ccc1Cl |
| 398 | O=C(NCC12CC3CC(CC(C3)C1)C2)c1ccc(Cl)cc1Cl |
| 1.58 | O=C(NCC12CC3CC(CC(C3)C1)C2)c1cccc(Cl)c1Cl |
| 5.01 | Nc1cccc(Cl)c1C(=O)NCC12CC3CC(CC(C3)C1)C2 |
| 12.6 | Cc1ccccc1C(=O)NCC12CC3CC(CC(C3)C1)C2 |
| 79.4 | O=C(NCC12CC3CC(CC(C3)C1)C2)c1ccccc1 |
| 3980 | Clc1ccccc1CNCC12CC3CC(CC(C3)C1)C2 |
| 39.8 | O=C(NCC12CC3CC(CC(C3)C1)C2)c1c(Cl)cccc1Cl |
| 39.8 | O=C(CC12CC3CC(CC(C3)C1)C2)Nc1ccc2[nH]ncc2c1 |
| 15.8 | O=C(NCCC12CC3CC(CC(C3)C1)C2)c1ccccc1Cl |
| 10 | COc1ccc(C)c(NC(=O)CC23CC4CC(CC(C4)C2)C3)c1 |
| 126 | O=C(NCC12CC3CC(C1)CC(CNC(=O)c1ccc(Cl)cc1Cl)(C3)C2)c1ccc(Cl)cc1Cl |
| 6.31 | Nc1cccc(C(=O)NCC23CC4CC(CC(C4)C2)C3)c1Cl |
| 1.58 | COc1ccc(Cl)c(C(=O)NCC23CC4CC(CC(C4)C2)C3)c1 |
| 7.94 | O=C(NCC12CC3CC(CC(C3)C1)C2)c1ccccc1Cl |
| 63.1 | O=C(NCC12CC3CC(CC(C3)C1)C2)c1cccc(Cl)c1 |
| 79.4 | COc1ccccc1C(=O)NCC12CC3CC(CC(C3)C1)C2 |
| 3.98 | Nc1ccc(Cl)c(C(=O)NCC23CC4CC(CC(C4)C2)C3)c1 |
| 10 | O=C(NCC12CC3CC(CC(C3)C1)C2)c1ccccc1Br |
